# According to PMC3823637 (Neuropharmacology, 2013):
# Key:
# Format in all cases: cell-based
# [1] = test system: rat hypothalamic neurons (native AT1R); assay: Whole cell patch recordings from neurons in rat hypothalamic slices; settings: for effect on Ang-(1-12)-induced depolarization / effect on Ang II-induced depolarization: antagonist/inhibitor 10 μM; for effect on Ang-(1-12)-induced depolarization: prior superfusion of slices; for effect on Ang II-induced depolarization: pretreatment of slices by superfusion
# Method in brief: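 Coronal hypothalamic slices (250 μm, vibratome) came from Sprague-Dawley rats, 17-20 days old, of either sex, anaesthetised with 4% isoflurane. Slices were superfused with solution gassed with 95% O2/5% CO2 at 20 ± 1°C. Current-clamp whole-cell recordings were made from neurons […] to the 3rd ventricle. Peptide was puffed by nitrogen from a micropipette at 20-30 min intervals. Slices were pretreated with losartan, PD123319 or captopril at 10 μM each.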
# AT1R [2] = target: T1, AT1R (Homo sapiens, UniProt P30556); assay: Ca2+-based FLIPR assay, CHO/16z25 cells transiently expressing AT1R
# T1 sequence (P30556 1-359): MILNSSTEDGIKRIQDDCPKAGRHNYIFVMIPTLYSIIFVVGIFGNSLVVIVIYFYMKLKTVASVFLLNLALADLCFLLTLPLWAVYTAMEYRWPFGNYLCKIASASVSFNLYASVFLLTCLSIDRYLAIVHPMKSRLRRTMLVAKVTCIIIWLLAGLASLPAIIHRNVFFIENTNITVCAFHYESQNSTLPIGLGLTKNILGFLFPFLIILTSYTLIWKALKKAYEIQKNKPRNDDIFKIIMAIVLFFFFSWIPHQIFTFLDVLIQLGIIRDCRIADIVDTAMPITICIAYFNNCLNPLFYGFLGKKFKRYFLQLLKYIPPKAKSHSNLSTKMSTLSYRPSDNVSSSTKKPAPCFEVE
# AT1R [3] = target: T1, AT1R; settings: 10 μM losartan; 1 μM Ang II or 10 μM Ang-(1-12), 5 min
SMILES,"hypothalamic neurons depolarized of those examined ([1]; Ang II 1 mM in micropipette, pressure ejection)","membrane depolarization, mean amplitude ([1]; Ang II 1 mM in micropipette, pressure ejection, mean ± SEM, n=10) [mV]",effect on Ang-(1-12)-induced depolarization [1],effect on Ang II-induced depolarization [1],"effect on Ca2+ response stimulated by Ang-(1-12) (AT1R [2]; 5 μM Ang-(1-12), losartan 0.1-10 μM, pre-incubated 30 min, dose-dependent)",effect on Ang II-induced Ca2+ mobilization (AT1R [2]; COS-7 and CHO cells transfected with AT1R cDNA),effect on Ang-(1-12)- and Ang II-induced ERK responses (AT1R [3])
"CC[C@H](C)[C@H](NC(=O)[C@H](Cc1ccc(O)cc1)NC(=O)[C@@H](NC(=O)[C@H](CCCNC(=N)N)NC(=O)[C@@H](N)CC(=O)O)C(C)C)C(=O)N[C@@H](Cc1c[nH]cn1)C(=O)N1CCC[C@H]1C(=O)N[C@@H](Cc1ccccc1)C(=O)O [Ang II, angiotensin II]",10 of the 27,6.9 ± 0.9,,,,,
Cc1cc(Cn2cnc3c2C[C@@H](C(=O)O)N(C(=O)C(c2ccccc2)c2ccccc2)C3)ccc1N(C)C [PD-123319],,,not affected,,,,
C[C@H](CS)C(=O)N1CCC[C@H]1C(=O)O [captopril],,,failed to suppress,not affected,,,
CCCCc1nc(Cl)c(CO)n1Cc1ccc(-c2ccccc2-c2nn[nH]n2)cc1 [losartan],,,antagonized,suppressed,effectively suppressed,suppressed,inhibited
